Measurements reported in ChEMBL document CHEMBL4270576, “Discovery of a benzenesulfonamide-based dual inhibitor of microsomal prostaglandin E2 synthase-1 and 5-lipoxygenase that favorably modulates lipid mediator biosynthesis in inflammation” (Eur J Med Chem, 2018).
The source made the active and inactive calls. No cut-off for these calls is given here.

Assays:
Prostaglandin E synthase = molecular target: T1, Prostaglandin E synthase (Homo sapiens, UniProt O14684); test: Inhibition of mPGES-1 isolated from microsomes of interleukin-1 beta-stimulated human A549 cells using PGH2 as substrate preincubated for 15 mins followed by substrate addition measured after 1 min by RP-HPLC analysis
T1 sequence (O14684 whole entry): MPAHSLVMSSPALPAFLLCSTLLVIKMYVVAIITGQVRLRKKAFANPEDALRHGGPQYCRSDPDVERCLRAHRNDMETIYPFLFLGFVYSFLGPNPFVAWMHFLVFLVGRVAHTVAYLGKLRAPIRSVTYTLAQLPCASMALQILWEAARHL
In short: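 Microsomes from A549 cells treated with IL-1β (1 ng/ml, 72 h), diluted in 0.1 M potassium phosphate pH 7.4 with 2.5 mM glutathione. Pre-incubated 15 min with compound or DMSO, then 20 µM PGH2 (final) for 1 min at 4 °C. IC50 from 4-5 concentrations.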

[1] = molecular target: T2, Prostaglandin E synthase (Homo sapiens) (UniProt O14684); test: Inhibition of mPGES-1 in LPS/IFNgamma-differentiated human M1 macrophages assessed as effect on PGE2 level at 3 uM preincubated for 15 mins followed by Escherichia coli (O6:K2:H1) challenge for 90 mins by LC-MS/MS analysis; set-up: scale not given: the % may be the effect or the level left
T2 sequence (whole entry): T1 sequence (O14684 whole entry)
In short: (§1)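 Monocytes differentiated 6 days with GM-CSF (20 ng/ml) in RPMI/10% FCS, then polarized 48 h with LPS 100 ng/ml plus IFN-γ 20 ng/ml (M1). Cells (2 × 10^6) in PBS with 1 mM CaCl2 pre-incubated 15 min at 37 °C with 3 µM compound or 0.1% DMSO, then E. coli O6:K2:H1 (1:50) for 90 min. Methanol with deuterated standards added; SPE; UPLC-MS/MS; expressed as % of vehicle.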

[2] = molecular target: T3, Polyunsaturated fatty acid 5-lipoxygenase (Homo sapiens) (UniProt P09917); test: Inhibition of recombinant human 5-LO binding to FLAP expressed in HEK293 cells at 10 uM after 1 hr by DAPI staining-based immunofluorescence microscopic analysis; assay type: cell-based
T3 sequence (whole entry): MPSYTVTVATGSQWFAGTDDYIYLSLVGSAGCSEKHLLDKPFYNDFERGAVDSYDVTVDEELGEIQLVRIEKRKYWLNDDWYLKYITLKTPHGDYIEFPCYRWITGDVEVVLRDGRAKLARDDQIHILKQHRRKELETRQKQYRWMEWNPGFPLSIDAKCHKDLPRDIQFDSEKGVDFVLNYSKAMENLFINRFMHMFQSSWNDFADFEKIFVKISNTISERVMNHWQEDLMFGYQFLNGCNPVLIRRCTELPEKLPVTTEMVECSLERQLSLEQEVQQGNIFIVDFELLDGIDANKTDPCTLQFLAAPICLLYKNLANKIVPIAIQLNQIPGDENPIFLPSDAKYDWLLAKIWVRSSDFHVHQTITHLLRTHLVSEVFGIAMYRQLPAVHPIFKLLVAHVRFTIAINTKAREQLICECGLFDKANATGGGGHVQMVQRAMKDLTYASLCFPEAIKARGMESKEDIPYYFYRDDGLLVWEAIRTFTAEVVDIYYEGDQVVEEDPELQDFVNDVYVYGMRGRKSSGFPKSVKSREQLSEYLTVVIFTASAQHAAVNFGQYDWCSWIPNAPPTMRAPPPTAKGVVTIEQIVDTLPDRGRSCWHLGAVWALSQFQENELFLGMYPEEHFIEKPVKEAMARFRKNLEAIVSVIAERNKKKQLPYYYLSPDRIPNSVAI
In short: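 HEK293 cells stably expressing 5-LO/FLAP, treated with 10 µM compound for 10 min and then 2.5 µM A23187 for 20 min at 37 °C, fixed, and probed with anti-5-LO/anti-FLAP primaries. This was followed by oligonucleotide-linked secondaries (1 h, 37 °C), ligation, rolling-circle amplification and DAPI nuclear stain. Proximity ligation signals counted microscopically in 100 cells from three experiments.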

[3] = molecular target: T4, Polyunsaturated fatty acid lipoxygenase ALOX12 (Homo sapiens) (UniProt P18054); test: Modulation of 12-LO-mediated 12-HEPE level in human M2 macrophages derived from IL4-polarized human monocyte derived macrophages at 3 uM preincubated for 15 mins followed by Escherichia coli (O6:K2:H1) challenge for 90 mins by LC-MS/MS analysis
T4 sequence (whole entry): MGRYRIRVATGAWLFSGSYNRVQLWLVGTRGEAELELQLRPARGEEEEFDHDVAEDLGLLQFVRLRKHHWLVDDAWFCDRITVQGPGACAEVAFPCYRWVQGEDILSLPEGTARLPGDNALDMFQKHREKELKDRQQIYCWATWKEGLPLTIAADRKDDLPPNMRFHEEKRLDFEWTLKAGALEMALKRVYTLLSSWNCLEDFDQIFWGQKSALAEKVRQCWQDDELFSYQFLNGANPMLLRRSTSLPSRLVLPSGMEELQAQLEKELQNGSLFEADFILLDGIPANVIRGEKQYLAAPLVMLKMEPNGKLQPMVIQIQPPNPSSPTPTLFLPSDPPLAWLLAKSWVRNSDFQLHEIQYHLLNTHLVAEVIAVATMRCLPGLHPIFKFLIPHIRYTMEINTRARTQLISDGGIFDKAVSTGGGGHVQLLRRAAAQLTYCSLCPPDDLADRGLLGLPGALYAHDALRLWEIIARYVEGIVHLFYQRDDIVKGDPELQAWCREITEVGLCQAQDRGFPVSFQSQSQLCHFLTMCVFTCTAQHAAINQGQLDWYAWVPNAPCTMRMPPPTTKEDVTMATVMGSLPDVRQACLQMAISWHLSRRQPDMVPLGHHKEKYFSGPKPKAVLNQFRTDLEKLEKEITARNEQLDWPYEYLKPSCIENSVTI
In short: (§2)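 Monocytes differentiated 6 days with M-CSF (20 ng/ml), then polarized 48 h with IL-4 20 ng/ml (M2). Cells (2 × 10^6) in PBS/1 mM CaCl2 pre-incubated 15 min at 37 °C with 3 µM compound or 0.1% DMSO, then challenged with E. coli O6:K2:H1 (1:50) for 90 min. Lipid mediators extracted by SPE with deuterated internal standards and quantified by UPLC-MS/MS as % of vehicle.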

Cyclooxygenase [4] = molecular target: T5, Cyclooxygenase (Homo sapiens, UniProt P35354+P23219); test: Modulation of COX1/2-mediated 11-HETE level in human M2 macrophages derived from IL4-polarized human monocyte derived macrophages at 3 uM preincubated for 15 mins followed by Escherichia coli (O6:K2:H1) challenge for 90 mins by LC-MS/MS analysis; assay type: ADME; details: 1.5 h; in short: as §2
Neutrophil = test: Cytotoxicity against human neutrophils at 10 uM; assay type: cell-based
[5] = molecular target: T4, Polyunsaturated fatty acid lipoxygenase ALOX12 (Homo sapiens); test: Modulation of 12-LO-mediated 14-HDHA level in human M2 macrophages derived from IL4-polarized human monocyte derived macrophages at 3 uM preincubated for 15 mins followed by Escherichia coli (O6:K2:H1) challenge for 90 mins by LC-MS/MS analysis; in short: as §2
Cyclooxygenase [6] = molecular target: T5, Cyclooxygenase; test: Modulation of COX1/2-mediated PGF2a level in human M1 macrophages derived from LPS/IFNgamma-polarized human monocyte derived macrophages at 3 uM preincubated for 15 mins followed by Escherichia coli (O6:K2:H1) challenge for 90 mins by LC-MS/MS analysis; assay type: protein assay; details: 1.5 h; in short: as §1

IC50 (Prostaglandin E synthase): 700 nM | Activity [1]: 72% | inhibition [2]: Active | Activity [3]: 140% | Activity (Cyclooxygenase [4]): 106% | Activity [5]: 125% | Activity (Cyclooxygenase [6]): 142%
SMILES: O=C(O)c1ccc(N(Cc2cccc(OCc3ccccc3)c2)S(=O)(=O)c2ccc(-c3ccccc3)cc2)cc1
Activity (Neutrophil): Non-Toxic
